Substrate in the series: CC(C)C[C@H](NC(=O)CN(C(=O)[C@H](CC(C)C)NC(=O)[C@@H]1CCCN1C(=O)OCc1ccccc1)S(=O)(=O)c1ccc(-c2ccccc2)cc1)C(=O)N[C@@H](CCC(=O)O)C(=O)N[C@@H](CCC(=O)O)C(=O)N[C@@H](C)C(N)=O
Nature of the series: Ratio of Kcat to Km for human MMP-12. In outline:
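Recombinant human MMP12 was incubated with the peptidic prodrug substrate. Cleavage at the N terminus of the P1 leucine was monitored by HPLC, and kcat/Km was determined from the HPLC data.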

B1: Macrophage metalloelastase (Homo sapiens), P39900 (protein)
chain: MKFLLILLLQATASGALPLNSSTSLEKNNVLFGERYLEKFYGLEINKLPVTKMKYSGNLMKEKIQEMQHFLGLKVTGQLDTSTLEMMHAPRCGVPDVHHFREMPGGPVWRKHYITYRINNYTPDMNREDVDYAIRKAFQVWSNVTPLKFSKINTGMADILVVFARGAHGDFHAFDGKGGILAHAFGPGSGIGGDAHFDEDEFWTTHSGGTNLFLTAVHEIGHSLGLGHSSDPKAVMFPTYKYVDINTFRLSADDIRGIQSLYGDPKENQRLPNPDNSEPALCDPNLSFDAVTTVGNKIFFFKDRFFWLKVSERPKTSVNLISSLWPTLPSGIEAAYEIEARNQVFLFKDDKYWLISNLRPEPNYPKSIHSFGFPNFVKKIDAAVFNPRFYRTYFFVDNQYWRYDERRQMMDPGYPKLITKNFQGIGPKIDAVFYSKNKYYYFFQGSNQFEYDFLLQRITKTLKSNSWFGC
For B1, the kcat/Km worked out at 3.7 ×10³ /M.s.

These data come from ChEMBL document CHEMBL2203269, “Target-Activated Prodrugs (TAPs) for the Autoregulated Inhibition of MMP12” (ACS Med Chem Lett, 2012).
